In ChEMBL document CHEMBL5678813, “Optimization of a novel series of N-phenylindoline-5-sulfonamide-based acyl CoA:monoacylglycerol acyltransferase-2 inhibitors: Mitigation of CYP3A4 time-dependent inhibition and phototoxic liabilities” (Bioorg Med Chem, 2015):
pIC50: −log10 of the molar value.

Tests used:
[1] = AUC in mouse at 1 mg/kg, po administered as cassette dose by LC/MS/MS analysis; type: ADME, organism-based; conditions: in vivo
In short: (§1)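 Non-fasted mice dosed by cassette, iv 0.1 mg/kg or po 1 mg/kg suspended in 0.5% methylcellulose aqueous solution; plasma obtained from blood by centrifugation, deproteinized with acetonitrile, and compound concentrations measured by LC/MS/MS.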

[2] = Oral bioavailability in mouse at 1 mg/kg administered as cassette dose by LC/MS/MS analysis; type: ADME, organism-based; conditions: in vivo; in short: as §1
[3] = Permeability of compound at pH 7.4 by PAMPA assay; type: ADME; conditions: read-out: permeability
In short: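 Passive permeability measured by PAMPA at pH 7.4.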

[4] = target: T1, Diacylglycerol O-acyltransferase 1 (Homo sapiens, UniProt O75907); assay: Inhibition of N-terminal FLAG-tagged full-length human DGAT1 expressed in recombinant baculovirus infected Sf21 cells using [1-14C]-oleoyl-CoA and 1,2-dioleoyl-glycerol as substrate incubated for 40 mins by TLC analysis
T1 sequence (O75907 whole entry): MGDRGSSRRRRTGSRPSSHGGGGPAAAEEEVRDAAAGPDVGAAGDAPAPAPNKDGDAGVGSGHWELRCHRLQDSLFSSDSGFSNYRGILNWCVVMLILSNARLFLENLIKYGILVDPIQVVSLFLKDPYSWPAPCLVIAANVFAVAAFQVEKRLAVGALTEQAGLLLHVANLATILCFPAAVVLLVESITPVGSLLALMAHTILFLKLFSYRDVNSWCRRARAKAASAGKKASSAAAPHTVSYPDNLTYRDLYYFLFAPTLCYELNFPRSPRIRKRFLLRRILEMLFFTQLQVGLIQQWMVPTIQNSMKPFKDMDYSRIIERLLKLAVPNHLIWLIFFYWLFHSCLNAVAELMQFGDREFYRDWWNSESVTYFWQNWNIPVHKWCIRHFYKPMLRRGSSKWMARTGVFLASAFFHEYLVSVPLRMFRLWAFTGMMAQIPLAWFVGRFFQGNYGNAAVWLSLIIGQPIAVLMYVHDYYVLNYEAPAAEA
In short: (§2)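 Membranes from baculovirus-infected Sf-21 cells, each enzyme at 30 µg/mL, incubated with 5 µM [1-14C]-oleoyl-CoA and 40 µM 1,2-dioleoyl-glycerol for 40 min at 32 °C. Lipids extracted by modified Bligh & Dyer, resolved on silica TLC, and radioactivity incorporated into lipids quantified.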

[5] = target: T2, Diacylglycerol O-acyltransferase 2 (Homo sapiens, UniProt Q96PD7); assay: Inhibition of N-terminal FLAG-tagged full-length human DGAT2 expressed in recombinant baculovirus infected Sf21 cells using [1-14C]-oleoyl-CoA and 1,2-dioleoyl-glycerol as substrate incubated for 40 mins by TLC analysis; in short: as §2
T2 sequence (Q96PD7 whole entry): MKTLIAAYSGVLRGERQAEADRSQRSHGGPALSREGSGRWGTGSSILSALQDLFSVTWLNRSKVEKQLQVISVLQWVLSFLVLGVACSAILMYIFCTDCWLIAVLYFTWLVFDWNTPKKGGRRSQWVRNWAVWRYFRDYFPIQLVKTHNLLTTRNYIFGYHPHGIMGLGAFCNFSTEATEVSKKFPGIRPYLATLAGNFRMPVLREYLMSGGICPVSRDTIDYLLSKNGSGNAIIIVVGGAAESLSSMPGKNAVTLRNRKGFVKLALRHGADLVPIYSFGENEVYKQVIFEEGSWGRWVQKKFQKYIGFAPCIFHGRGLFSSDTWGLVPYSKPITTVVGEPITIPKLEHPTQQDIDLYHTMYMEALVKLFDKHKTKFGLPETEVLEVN

[6] = target: T3, CYP1A2 (Homo sapiens, UniProt P05177); assay: Reversible inhibition of CYP1A2 in human liver microsomes using tacrine as substrate at 10 uM incubated for 10 mins by LC/MS/MS analysis relative to control; type: ADME, Microsome; conditions: probe tacrine
T3 sequence (P05177 whole entry): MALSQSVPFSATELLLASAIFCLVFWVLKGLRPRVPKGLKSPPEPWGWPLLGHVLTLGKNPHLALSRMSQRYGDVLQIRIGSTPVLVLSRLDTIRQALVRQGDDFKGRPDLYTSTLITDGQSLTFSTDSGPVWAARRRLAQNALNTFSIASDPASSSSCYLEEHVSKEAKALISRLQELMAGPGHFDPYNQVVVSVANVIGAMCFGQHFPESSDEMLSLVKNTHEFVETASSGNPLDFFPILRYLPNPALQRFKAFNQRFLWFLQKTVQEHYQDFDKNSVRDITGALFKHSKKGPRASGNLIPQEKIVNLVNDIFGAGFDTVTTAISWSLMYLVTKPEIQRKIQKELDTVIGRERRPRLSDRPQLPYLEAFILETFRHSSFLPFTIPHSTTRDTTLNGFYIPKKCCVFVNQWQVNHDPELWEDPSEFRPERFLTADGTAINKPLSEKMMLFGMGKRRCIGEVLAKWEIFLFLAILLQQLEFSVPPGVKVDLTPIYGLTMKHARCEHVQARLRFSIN
In short: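 Human liver microsomes at 0.1 mg/mL incubated 10 min at 37 °C with isoform-specific substrate and 10 µM test compound. Pairs: 1A2 tacrine/1-hydroxytacrine; 2C8 paclitaxel/6α-hydroxypaclitaxel; 2C9 tolbutamide/4-hydroxytolbutamide; 2D6 dextromethorphan/dextrorphan; 3A4 midazolam/1'-hydroxymidazolam. Stopped with acetonitrile/water; metabolite measured by LC/MS/MS.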

[7] = In vivo inhibition of MGAT2 in olive oil-induced C57BL/6J mouse model of hypertriglyceridemia assessed as reduction in plasma chylomicron triglyceride level at 3 mg/kg, po preadministered with compound for 6 hrs followed by Pluronic F127 addition for 30 mins and further treated with olive oil for 4 hrs by automatic analyzer relative to control; type: functional; conditions: time 10.5 hrs
In short: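 Male C57BL/6J mice (20–25 g) fasted overnight and dosed orally at 0.3, 1 or 3 mg/kg. Olive oil (8 mL/kg po) or water given 6 h later, with Pluronic F127 500 mg/kg i.p. 30 min before oil. Tail-vein plasma taken at 0, 2 and 4 h and TG measured by automatic analyzer. CM/TG = oil-group TG minus water-group TG; AUC over 4 h; n = 5, mean ± SD; Williams' test vs vehicle.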

`Cn1nc(C(F)(F)F)cc1-c1cnc(N2CCc3cc(S(=O)(=O)Nc4c(F)cc(Cl)cc4F)cc(N4CCCC4=O)c32)nc1` [TP-020] gave an AUC [1] of 2440 ng·h/mL, a bioavailability [2] of 50% and a Papp [3] of 16.6 ×10⁻⁶ cm/s. For the same compound, the pIC50 [4] was < 5.00, the pIC50 [5] was < 5.00 and the inhibition at 10 min, 10 µM [6] was < 10%. It also gave an inhibition in vivo at 3 mg/kg [7] of 100%.
